Measured values taken from the array DNA melting data of Ke et al. (doi:10.1101/2024.01.08.574731).

How the values were obtained:
[1] = folding enthalpy; higher = less favourable; fluorescence melt of hairpins on a sequencing array, two-state fit; settings: sodium 0.088 M
How it was run: (§1)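 On a sequenced MiSeq flow cell, library hairpins with annealed Cy3 and quencher oligos were imaged for Cy3 fluorescence in 2.5 °C steps up to 60 °C, in 50 mM Na-HEPES pH 8.0, 25 mM NaCl. Normalisation used pre-quench Cy3 and control constructs. Bootstrapped two-state fits gave melting temperature and folding enthalpy, combined by inverse variance across four replicates and with fitted temperatures raised by 9.35 °C to match UV melts.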

[2] = melting temperature; fluorescence melt of hairpins on a sequencing array, two-state fit, raised by 9.35 °C to match UV melts; settings: sodium 0.088 M
How it was run: as §1

Sequence | folding enthalpy [1] [kcal/mol] | Tm [2] [°C]
GATCAGGTGGCTGATC ((((((....)))))) | -31.6 | 50.5
GATGCGGGAAACCACATC ((((.((....)).)))) | -35.8 | 44.8
GATCACCAAGGTGATC ((((((....)))))) | -43.3 | 60
GGAAGCGAAAGCTCTTCC ((((((....)))..))) | -18.9 | 43
GTCTTCCGAAAGGAGAC (((.(((....)))))) | -23.4 | 47.6
GAGTCGAAAGACTC (((((....))))) | -29.4 | 60.8
GATCGAATTCTCGATC ((((((....)))))) | -43.3 | 51.4
GTACAAGGAAACTTGTAC (((((((....))))))) | -38.9 | 53.2
GGGCGACGAAAGTCCCC (((.(((....)))))) | -27.5 | 55.4
GGGCTCGAAAGAGGTCCC ((((((....)))..))) | -17.1 | 48.2
GGAGTTCGAAAGAATCC (((.(((....)))))) | -17.5 | 33.5
GCTTGGGGAAACCTAAGC ((((.((....)).)))) | -32.1 | 47.8
GGAGTGCGAAAGCAATCC (((.(((....))).))) | -35.7 | 60.1
GTGCAGCGAAAGCTTCAC (((.(((....))).))) | -27.6 | 51.6
GAATGACGAAAGTCTTTC (((.(((....))).))) | -25.6 | 44.6
GCGATCGGAAACGGTCGC ((((.((....)).)))) | -39.1 | 66.8
GTGTCAGGAAACTGACAC (((((((....))))))) | -37 | 66.4

Sequence | folding enthalpy [1] [kcal/mol] | Tm [2] [°C]
GGCGGCGAAAGCCTCGCC ((((((....)))..))) | -20.8 | 55.4
GACACTGGAAACAATGTC ((((.((....)).)))) | -33.6 | 31.9
GGGCAACGAAAGTTCCCC (((.(((....))).))) | -20.2 | 47.2
GATGCCGGAAACAGCATC (((((.(....).))))) | -36.8 | 46
GCCACAGGAAACTGTGAC (.(((((....))))).) | -15.9 | 46
GATCTGCGGACAGATC ((((((....)))))) | -28.2 | 50.4
GATCGACTGGTCGATC ((((((....)))))) | -37.5 | 62.7
GGCATTGGAAACAATGTC (.(((((....))))).) | -31.9 | 48.1
GAGGGTGGAAACATCCTC ((((.((....)).)))) | -38.8 | 50.5
GAACTGGGAAACCAGCTC ((.((((....)))).)) | -19.4 | 38.5
GCAACTGGAAACAGTCGC ((.((((....)))).)) | -33 | 45.9
CGAGCGGAAACGCGTTCG ((((((....)))..))) | -12.6 | 49.9
GGCTGTGGAAACGCAGCC (((((.(....).))))) | -48.6 | 63.4
GCAAATCGAAAGATCTGC (((.(((....))).))) | -28.3 | 40.4
GTCTCAGGAAACTAAGAC ((((.((....)).)))) | -11.5 | 24.2
GATTCGCGAAAGCGTATC (((.(((....))).))) | -20.6 | 48.8
GCTATGCGAAAGCTGAGC (((..((....))..))) | -21.9 | 47.4
